Measurements as given in ChEMBL document CHEMBL4007439, “Design, Synthesis, and Evaluation of a Novel Series of Oxadiazine Gamma Secretase Modulators for Familial Alzheimer's Disease” (J Med Chem, 2017).
Converted amounts (≈) assume the structure as drawn. Values belong to the compound of their own block, whether it stands above or below them. The source made the active and inactive calls. The rule behind the calls is not given here.

Key:
[1] = Modulation of gamma-secretase in human H4 cells expressing human APP751 assessed as inhibition of amyloid beta 42 production incubated overnight by sandwich ELISA; assay type: cell-based; conditions: Homo sapiens
In short: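 Aβ42 EC50 in H4 cells overexpressing WT human APP751; each value is the average of n > 2 assays, each run in duplicate.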

Mus musculus [2] = assay: Reduction in amyloid beta 42 levels in mouse brain at 30 mg/kg, po measured at 6 hrs post dose by ELISA; assay type: functional
In short: (§1)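 Single oral dose of 30 mg/kg; brain (mouse, rat) and rat CSF Aβ42 and Aβ37 measured 6 h post-dose, expressed relative to vehicle; total and free brain drug levels and brain:plasma ratio taken at the same time.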

[3] = Unbound intrinsic clearance in rat hepatocytes; assay type: ADME, cell-based, Hepatocyte
[4] = Aqueous solubility of compound in phosphate buffer at pH 7.4 after 90 mins; assay type: physicochemical
In short: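 Kinetic solubility method in pH 7.4 phosphate buffer, incubated 90 min at room temperature.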

[5] = Half life in Cynomolgus monkey at 1 mg/kg, iv; assay type: ADME, organism-based, Macaca fascicularis; conditions: in vivo
In short: (§2)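 Intravenous dosing at 1 mg/kg; half-life, steady-state volume of distribution and clearance derived from the i.v. administration.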

Rattus norvegicus [6] = assay: Reduction in amyloid beta 42 levels in rat brain at 30 mg/kg, po measured at 6 hrs post dose by ELISA; assay type: functional; in short: as §1
[7] = Cmax in Cynomolgus monkey at 10 mg/kg, po; assay type: ADME, organism-based, Macaca fascicularis; design: dose 10 mg/kg, route oral; conditions: in vivo
In short: (§3)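 Oral dosing; AUC and Cmax taken from the p.o. administration; bioavailability (%F) calculated from p.o. and i.v. data.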

[8] = Volume of distribution at steady state in Wistar rat at 1 mg/kg, iv; assay type: ADME, organism-based; conditions: in vivo, read-out: Vdss; in short: as §2
[9] = biological target: Voltage-gated inwardly rectifying potassium channel KCNH2 (Homo sapiens, UniProt Q12809); assay: Inhibition of human ERG by patch clamp assay
In short: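 Functional patch clamp assay of hERG current; IC50 derived.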

TK6 [10] = assay: Genotoxicity in p53-competent human TK6 cells in absence of S9 fraction by GADD45alpha GFP reporter assay; assay type: toxicity, cell-based
In short: (§4)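 GreenScreen GADD45alpha-GFP reporter assay in human cells, run externally.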

[11] = Permeability from apical to basolateral side in human Caco2 cells; assay type: ADME, cell-based; conditions: Caco-2, read-out: permeability
In short: (§5)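 Caco-2 monolayer assay; apical-to-basolateral permeability (cm/s) and efflux ratio used to judge P-gp efflux potential.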

TK6 [12] = assay: Genotoxicity in p53-competent human TK6 cells in presence of S9 fraction by GADD45alpha GFP reporter assay; assay type: toxicity, cell-based; in short: as §4
[13] = Total drug level in mouse brain at 30 mg/kg, po measured at 6 hrs post dose; assay type: ADME, organism-based; conditions: read-out: Drug uptake; in short: as §1
[14] = Cytotoxicity against human HepG2 cells assessed as reduction in cell viability by measuring ATP; conditions: read-out: TC50 (the source's name)
[15] = Volume of distribution at steady state in Cynomolgus monkey at 1 mg/kg, iv; assay type: ADME, organism-based, Macaca fascicularis; conditions: in vivo, read-out: Vdss; in short: as §2
[16] = Clearance in Wistar rat at 1 mg/kg, iv; assay type: ADME, organism-based; conditions: in vivo; in short: as §2
Cytochrome P450 2C9 = Cytochrome P450 2C9 (Homo sapiens, UniProt P11712); assay: Inhibition of CYP2C9 (unknown origin); assay type: ADME
[17] = Half life in Wistar rat at 1 mg/kg, iv; assay type: ADME, organism-based; conditions: in vivo; in short: as §2
[18] = Efflux ratio of permeability in human Caco2 cells; assay type: ADME, cell-based; conditions: Caco-2; in short: as §5
Cytochrome P450 2C8 = biological target: T1, Cytochrome P450 2C8 (Homo sapiens, UniProt P10632); assay: Inhibition of CYP2C8 (unknown origin); assay type: ADME
T1 sequence (P10632 whole entry): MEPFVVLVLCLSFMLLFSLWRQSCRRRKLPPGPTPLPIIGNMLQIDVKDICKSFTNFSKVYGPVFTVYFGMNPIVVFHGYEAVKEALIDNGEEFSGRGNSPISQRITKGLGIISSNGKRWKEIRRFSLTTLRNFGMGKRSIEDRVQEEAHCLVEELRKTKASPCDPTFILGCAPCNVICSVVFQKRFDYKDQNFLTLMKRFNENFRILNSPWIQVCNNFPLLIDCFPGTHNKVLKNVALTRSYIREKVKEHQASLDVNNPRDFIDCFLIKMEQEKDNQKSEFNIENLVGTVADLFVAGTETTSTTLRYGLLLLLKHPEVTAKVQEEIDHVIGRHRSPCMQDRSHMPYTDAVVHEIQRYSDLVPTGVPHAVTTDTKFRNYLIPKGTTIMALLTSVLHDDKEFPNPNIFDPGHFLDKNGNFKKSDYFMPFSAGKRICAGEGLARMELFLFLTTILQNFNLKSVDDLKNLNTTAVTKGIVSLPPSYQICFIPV

Mus musculus [19] = assay: Increase in amyloid beta 37 levels in mouse brain at 30 mg/kg, po measured at 6 hrs post dose by ELISA relative to control; assay type: functional; in short: as §1
Brain [20] = assay: Unbound drug level in rat brain at 30 mg/kg, po measured at 6 hrs post dose; assay type: ADME, organism-based; conditions: in vivo; in short: as §1
Cytochrome P450 2C19 = Cytochrome P450 2C19 (Homo sapiens, UniProt P33261); assay: Inhibition of CYP2C19 (unknown origin); assay type: ADME
Mus musculus [21] = assay: Increase in amyloid beta 37 levels in mouse brain at 30 mg/kg, po measured at 0.5 to 24 hrs post dose by ELISA relative to control
[22] = AUClast in Wistar rat at 10 mg/kg, po; assay type: ADME, organism-based; design: dose 10 mg/kg, route oral, time 0 - last; conditions: in vivo; in short: as §3
Rattus norvegicus [23] = assay: Reduction in amyloid beta 42 levels in rat CSF at 30 mg/kg, po measured at 6 hrs post dose by ELISA; assay type: functional; in short: as §1
[24] = Oral bioavailability in Wistar rat at 10 mg/kg; assay type: ADME, organism-based; conditions: in vivo; in short: as §3
Brain [25] = assay: Unbound drug level in mouse brain at 30 mg/kg, po measured at 6 hrs post dose; assay type: ADME, organism-based; conditions: in vivo; in short: as §1
Cytochrome P450 3A4 [26] = biological target: T2, Cytochrome P450 3A4 (Homo sapiens, UniProt P08684); assay: Time dependent inhibition of CYP3A4 (unknown origin) at 5 to 25 uM; assay type: ADME
Cynomolgus monkey [27] = assay: AUClast in Cynomolgus monkey at 10 mg/kg, po; assay type: ADME, organism-based, Macaca fascicularis; design: dose 10 mg/kg, route oral, time 0 - last; conditions: in vivo; in short: as §3
Cynomolgus monkey [28] = assay: Oral bioavailability in Cynomolgus monkey at 10 mg/kg; assay type: ADME, organism-based, Macaca fascicularis; conditions: in vivo; in short: as §3
Cytochrome P450 3A4 [29] = biological target: T2, Cytochrome P450 3A4; assay: Inhibition of CYP3A4 (unknown origin); assay type: ADME
Cytochrome P450 2D6 = Cytochrome P450 2D6 (Homo sapiens, UniProt P10635); assay: Inhibition of CYP2D6 (unknown origin); assay type: ADME
[30] = Cmax in Wistar rat at 10 mg/kg, po; assay type: ADME, organism-based; design: dose 10 mg/kg, route oral; conditions: in vivo; in short: as §3
Mus musculus [31] = assay: Decrease in amyloid beta 42 in mouse brain at 30 mg/kg, po administered as single dose after 0.5 to 24 hrs; assay type: functional
[32] = Total drug level in rat brain at 30 mg/kg, po measured at 6 hrs post dose; assay type: ADME, organism-based; conditions: read-out: Drug uptake; in short: as §1
Rattus norvegicus [33] = assay: Increase in amyloid beta 37 levels in rat brain at 30 mg/kg, po measured at 6 hrs post dose by ELISA relative to control; assay type: functional; in short: as §1
Mus musculus [34] = assay: Decrease in amyloid beta 42 AUC(1 to 24 hrs) in mouse brain at 30 mg/kg, po administered as single dose after 0.5 to 24 hrs; assay type: functional
[35] = Ratio of drug level in brain to plasma in mouse at 30 mg/kg, po measured at 6 hrs post dose; assay type: ADME, organism-based; conditions: read-out: BPR; in short: as §1
Rattus norvegicus [36] = assay: Increase in amyloid beta 37 levels in rat CSF at 30 mg/kg, po measured at 6 hrs post dose by ELISA relative to control; assay type: functional; in short: as §1
Cytochrome P450 1A2 = biological target: T3, Cytochrome P450 1A2 (Homo sapiens, UniProt P05177); assay: Inhibition of CYP1A2 (unknown origin); assay type: ADME
T3 sequence (P05177 whole entry): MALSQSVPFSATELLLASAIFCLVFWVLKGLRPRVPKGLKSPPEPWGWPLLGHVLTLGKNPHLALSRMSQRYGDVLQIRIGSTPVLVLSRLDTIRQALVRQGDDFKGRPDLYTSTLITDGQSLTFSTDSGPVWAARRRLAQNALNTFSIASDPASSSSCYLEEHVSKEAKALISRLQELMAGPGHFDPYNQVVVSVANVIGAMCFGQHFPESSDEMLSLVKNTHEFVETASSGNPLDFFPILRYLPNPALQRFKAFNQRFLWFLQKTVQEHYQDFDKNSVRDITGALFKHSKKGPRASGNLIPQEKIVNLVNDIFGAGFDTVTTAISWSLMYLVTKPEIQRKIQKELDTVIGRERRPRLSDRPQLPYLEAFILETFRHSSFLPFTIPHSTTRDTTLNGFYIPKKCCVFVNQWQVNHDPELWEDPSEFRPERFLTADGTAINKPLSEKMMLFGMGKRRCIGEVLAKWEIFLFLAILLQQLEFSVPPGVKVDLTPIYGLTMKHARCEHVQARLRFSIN

T2 sequence (P08684 whole entry): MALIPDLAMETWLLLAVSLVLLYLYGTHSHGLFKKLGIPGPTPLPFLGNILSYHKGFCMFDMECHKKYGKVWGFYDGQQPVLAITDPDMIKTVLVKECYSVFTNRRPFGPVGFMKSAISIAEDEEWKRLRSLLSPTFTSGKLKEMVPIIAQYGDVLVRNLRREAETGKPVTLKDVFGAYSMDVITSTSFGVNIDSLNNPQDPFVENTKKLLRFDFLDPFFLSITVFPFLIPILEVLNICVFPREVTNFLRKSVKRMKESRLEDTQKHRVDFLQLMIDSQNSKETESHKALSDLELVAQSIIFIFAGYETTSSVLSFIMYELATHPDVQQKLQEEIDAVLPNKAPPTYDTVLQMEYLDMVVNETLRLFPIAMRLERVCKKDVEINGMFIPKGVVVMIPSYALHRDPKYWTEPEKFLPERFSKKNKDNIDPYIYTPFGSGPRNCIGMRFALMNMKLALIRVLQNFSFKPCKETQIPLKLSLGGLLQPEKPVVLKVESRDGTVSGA
Chain of Cytochrome P450 2D6 (P10635 whole entry): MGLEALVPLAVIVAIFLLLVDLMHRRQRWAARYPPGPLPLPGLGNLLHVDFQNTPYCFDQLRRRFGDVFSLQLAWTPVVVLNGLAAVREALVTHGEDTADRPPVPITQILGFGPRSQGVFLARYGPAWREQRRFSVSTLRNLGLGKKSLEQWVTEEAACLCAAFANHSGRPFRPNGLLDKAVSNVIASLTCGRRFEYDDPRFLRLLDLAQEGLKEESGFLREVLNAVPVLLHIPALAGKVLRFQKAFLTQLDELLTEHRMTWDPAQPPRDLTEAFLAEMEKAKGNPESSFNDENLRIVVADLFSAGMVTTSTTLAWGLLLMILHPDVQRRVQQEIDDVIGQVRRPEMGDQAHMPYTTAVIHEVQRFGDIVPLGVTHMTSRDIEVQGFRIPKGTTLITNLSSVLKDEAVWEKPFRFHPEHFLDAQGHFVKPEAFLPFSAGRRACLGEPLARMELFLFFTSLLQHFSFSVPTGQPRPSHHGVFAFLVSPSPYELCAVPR
Chain of Cytochrome P450 2C19 (P33261 whole entry): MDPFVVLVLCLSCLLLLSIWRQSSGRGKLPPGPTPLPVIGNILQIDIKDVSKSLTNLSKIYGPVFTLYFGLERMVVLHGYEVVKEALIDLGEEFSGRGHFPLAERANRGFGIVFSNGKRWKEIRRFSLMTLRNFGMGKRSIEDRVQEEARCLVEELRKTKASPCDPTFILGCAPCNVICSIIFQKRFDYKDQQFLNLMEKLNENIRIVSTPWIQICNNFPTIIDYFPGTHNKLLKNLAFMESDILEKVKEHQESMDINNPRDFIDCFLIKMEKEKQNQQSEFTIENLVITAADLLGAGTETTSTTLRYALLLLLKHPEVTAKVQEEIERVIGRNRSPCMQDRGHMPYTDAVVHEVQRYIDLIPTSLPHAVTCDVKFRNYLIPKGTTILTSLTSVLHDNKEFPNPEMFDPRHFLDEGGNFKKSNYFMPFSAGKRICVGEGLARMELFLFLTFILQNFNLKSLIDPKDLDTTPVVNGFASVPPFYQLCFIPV
Chain of Voltage-gated inwardly rectifying potassium channel KCNH2 (Q12809 whole entry): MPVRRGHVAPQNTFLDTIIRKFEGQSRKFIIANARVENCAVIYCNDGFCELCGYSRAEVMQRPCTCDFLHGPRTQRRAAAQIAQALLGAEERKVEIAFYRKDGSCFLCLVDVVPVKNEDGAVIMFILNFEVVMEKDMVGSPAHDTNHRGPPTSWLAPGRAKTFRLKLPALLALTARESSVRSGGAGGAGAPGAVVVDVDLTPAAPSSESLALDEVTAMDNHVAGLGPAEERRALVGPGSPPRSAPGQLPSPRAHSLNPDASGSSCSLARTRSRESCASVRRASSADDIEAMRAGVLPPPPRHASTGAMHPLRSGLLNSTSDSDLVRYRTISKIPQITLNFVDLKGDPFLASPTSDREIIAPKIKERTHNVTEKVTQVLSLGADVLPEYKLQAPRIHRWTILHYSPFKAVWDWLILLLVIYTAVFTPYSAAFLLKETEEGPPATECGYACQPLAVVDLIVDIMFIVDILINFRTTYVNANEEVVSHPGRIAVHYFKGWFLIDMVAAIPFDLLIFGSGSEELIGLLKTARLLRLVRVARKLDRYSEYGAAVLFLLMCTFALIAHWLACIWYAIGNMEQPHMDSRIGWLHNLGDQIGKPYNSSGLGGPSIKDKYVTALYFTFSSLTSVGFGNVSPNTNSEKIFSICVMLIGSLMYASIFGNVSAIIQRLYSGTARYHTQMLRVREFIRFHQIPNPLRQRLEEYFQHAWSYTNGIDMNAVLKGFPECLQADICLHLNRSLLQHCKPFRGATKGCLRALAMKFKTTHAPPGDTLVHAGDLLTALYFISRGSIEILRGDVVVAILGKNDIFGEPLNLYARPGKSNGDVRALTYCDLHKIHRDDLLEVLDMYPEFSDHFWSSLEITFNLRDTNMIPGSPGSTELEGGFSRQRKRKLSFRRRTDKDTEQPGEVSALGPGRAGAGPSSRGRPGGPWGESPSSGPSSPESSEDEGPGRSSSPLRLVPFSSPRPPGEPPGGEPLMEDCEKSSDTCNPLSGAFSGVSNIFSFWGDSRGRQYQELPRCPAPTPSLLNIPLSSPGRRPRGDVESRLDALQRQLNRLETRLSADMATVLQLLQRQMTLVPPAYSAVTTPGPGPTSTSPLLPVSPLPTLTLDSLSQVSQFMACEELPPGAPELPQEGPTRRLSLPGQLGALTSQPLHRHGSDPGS
Chain of Cytochrome P450 2C9 (P11712 whole entry): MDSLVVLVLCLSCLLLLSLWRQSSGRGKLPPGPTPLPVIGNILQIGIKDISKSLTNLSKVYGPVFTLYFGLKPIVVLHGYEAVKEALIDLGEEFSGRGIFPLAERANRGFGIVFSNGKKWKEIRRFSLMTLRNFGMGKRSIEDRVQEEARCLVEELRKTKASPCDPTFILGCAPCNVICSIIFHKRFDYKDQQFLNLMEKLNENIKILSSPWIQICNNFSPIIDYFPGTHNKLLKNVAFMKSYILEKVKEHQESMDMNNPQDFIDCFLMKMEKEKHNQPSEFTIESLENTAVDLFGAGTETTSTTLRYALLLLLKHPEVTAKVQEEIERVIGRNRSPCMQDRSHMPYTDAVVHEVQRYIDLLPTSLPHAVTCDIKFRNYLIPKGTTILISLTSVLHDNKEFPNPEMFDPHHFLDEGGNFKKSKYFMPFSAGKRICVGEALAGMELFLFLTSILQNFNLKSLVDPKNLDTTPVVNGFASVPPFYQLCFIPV

CL free [3]: 3830 mL/min/kg
EC50 [1]: 0.027 µM
SMILES: COc1nc(C2=NOC[C@H](COc3ccc(Cl)cc3C(F)(F)F)N2)ccc1-n1cnc(C)c1
Activity (Mus musculus [2]): inactive

CL free [3]: 4105 mL/min/kg
EC50 [1]: 0.072 µM
SMILES: COc1nc(C2=NOC[C@H](COc3ccc(F)cc3C)N2)ccc1-n1cnc(Cl)c1

EC50 [1]: 0.23 µM
SMILES: COc1cc(C2=NOC[C@H](COc3ccc(F)cc3C)N2)ccc1-n1cnc(C)c1
Activity (Mus musculus [2]): inactive

EC50 [1]: 0.24 µM
SMILES: COc1nc(C2=NOC[C@@H]3[C@H](Oc4ccc(F)cc4C)CCCN23)ccc1-c1ccnc(C)c1

EC50 [1]: 2.89 µM
SMILES: COc1cc(C2=NOC[C@@H](COc3ccc(F)cc3C)N2)ccc1-n1cnc(C)c1
Activity (Mus musculus [2]): inactive

EC50 [1]: 0.109 µM
SMILES: COc1cc(C2=NOC[C@H](COc3ccc(Cl)cc3C(F)(F)F)N2)ccc1-n1cnc(C)c1
Activity (Mus musculus [2]): inactive

Second part, the compound before the results:

SMILES: COc1nc(C2=NOC[C@H](COc3ccc(F)cc3C)N2)ccc1-c1cnc(C)s1
EC50 [1]: 1.27 µM

SMILES: COc1cc(C2=NOC[C@H](COc3ccc(Cl)cc3C(F)(F)F)N2C)ccc1-n1cnc(C)c1
EC50 [1]: 0.113 µM
Activity (Mus musculus [2]): inactive

SMILES: COc1nc(C2=NOC[C@H](c3cc4ccccc4o3)N2)ccc1-n1cnc(C)c1
solubility at 1.5 h [4]: 84 µM (≈ 32.7 µg/mL)
half-life [5]: 1.5 h
inhibition in vivo at 30 mg/kg (Rattus norvegicus [6]): 30%
Cmax [7]: 11 µM
Vd [8]: 1 L/kg
IC50 [9]: 15 µM
Activity (TK6 [10]): Non-Toxic
Papp A→B [11]: 10 ×10⁻⁶ cm/s
Activity (TK6 [12]): Non-Toxic
CL free [3]: 84 mL/min/kg
concentration at 6 h [13]: 29.8 to 30 µM
CC50 [14]: > 72 µM
Vd [15]: 0.9 L/kg
clearance [16]: 5.8 mL/min/kg
IC50 (Cytochrome P450 2C9): 8 µM
half-life [17]: 2.2 h
efflux ratio [18]: 1.1
IC50 (Cytochrome P450 2C8): > 25 µM
fold change (FC) (Mus musculus [19]): 3.2
EC50 [1]: 0.035 µM
Drug uptake(free) (Brain [20]): 156 nM
IC50 (Cytochrome P450 2C19): 17 µM
fold change (FC) (Mus musculus [21]): 3.1
inhibition in vivo at 30 mg/kg (Mus musculus [2]): 43%
AUC(0-t) [22]: 67.8 µM·h
inhibition in vivo at 30 mg/kg (Rattus norvegicus [23]): 58%
bioavailability [24]: 93%
Drug uptake(free) (Brain [25]): 427 nM
TDI (Cytochrome P450 3A4 [26]): Not Active
AUClast (Cynomolgus monkey [27]): 8.1 µM·h
F (Cynomolgus monkey [28]): 136%
IC50 (Cytochrome P450 3A4 [29]): 25 µM
IC50 (Cytochrome P450 2D6): 2 µM
Cmax [30]: 7.3 µM
Imax (Mus musculus [31]): 45%
concentration at 6 h [32]: 13.7 µM
fold change (FC) (Rattus norvegicus [33]): 2.5
inhibition in vivo at 30 mg/kg (Mus musculus [34]): 34%
Kp at 6 h [35]: 1.5
fold change (FC) (Rattus norvegicus [36]): 20
IC50 (Cytochrome P450 1A2): 3 µM

SMILES: COc1cc(C2=NOC[C@@H](COc3ccc(F)cc3C)N2)ccc1-c1ccnc(C)c1
EC50 [1]: 6.45 µM
Activity (Mus musculus [2]): inactive

SMILES: COc1nc(C2=NOC[C@H](COc3ccc(F)cc3C)N2)ccc1-n1cnc(C)c1
CL free [3]: 1906 mL/min/kg
EC50 [1]: 0.051 µM

SMILES: COc1cc(C2=NOC[C@H](COc3ccc(Cl)cc3C(F)(F)F)N2)ccc1-c1ccnc(C)c1
EC50 [1]: 0.249 µM
Activity (Mus musculus [2]): inactive
